Source: ChEMBL document CHEMBL1132614, “Novel inhibitors of carboxypeptidase G2 (CPG2): potential use in antibody-directed enzyme prodrug therapy” (J Med Chem, 1999)

What was measured:
LS174T [1] = test: The compound was evaluated for the cytotoxicity towards LS174T cells.; type: functional, cell-based; conditions: Homo sapiens
Method in brief: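 LS174T human colon adenocarcinoma cells (CEA-expressing) exposed to graded inhibitor, 0.01–500 μM in medium, for 1 h at 37 °C. Cells were washed once, grown a further 6 days, and survival was read by SRB assay to give IC50.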

LS174T [2] = test: The compound was evaluated for the cytotoxicity in conjugate with F(ab')2-A5B7-CPG2 against LS174T cells.; type: functional, cell-based; conditions: Homo sapiens
Method in brief: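 They then received graded prodrug (0.01–500 μM in medium) for 1 h at 37 °C to generate the phenol mustard in situ. After a wash and a further 6 days, survival was measured by SRB assay.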

LS174T [3] = test: Cytotoxicity in conjugate with F(ab')2-A5B7-CPG2 and 2-(4-Methoxy-phenylsulphanylcarbonylamino)-pentanedioic acid at a concentration of 25 uM against LS174T cells.; type: functional, cell-based; conditions: Homo sapiens
Method in brief: (§1)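 LS174T human colon adenocarcinoma cells (CEA-expressing) were exposed to F(ab')2-A5B7-CPG2 conjugate (3.32 μg/mL, 0.505 U/mL) for 1 h at 37 °C and washed twice to remove unbound conjugate. They were then exposed for 1 h at 37 °C to graded prodrug plus the stated fixed CPG2 inhibitor level (25 or 50 μM). After a wash, cells grew 6 days; survival was measured by SRB assay.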

LS174T [4] = test: The compound was evaluated for the cytotoxicity with the compound alone against LS174T cells.; type: functional, cell-based; conditions: Homo sapiens
Method in brief: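 LS174T cells were exposed to graded compound alone (0.01–500 μM in medium) for 1 h at 37 °C, with no conjugate. Cells were washed once with medium and cultured a further 6 days. Survival was measured by sulforhodamine B (SRB) assay.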

LS174T [5] = test: Cytotoxicity in conjugate with 2-(4-Methoxy-phenylsulphanylcarbonylamino)-pentanedioic acid at a concentration of 50 micuM against LS174T cells.; type: functional, cell-based; conditions: Homo sapiens
LS174T [6] = test: Cytotoxicity in conjugate with F(ab')2-A5B7-CPG2 and 2-(4-Methoxy-phenylsulphanylcarbonylamino)-pentanedioic acid at a concentration of 50 uM against LS174T cells.; type: functional, cell-based; conditions: Homo sapiens; method in brief: as §1
[7] = The compound was evaluated for the apparent Vmax through Lineweaver-Burke Plots of MTX turnover by CPG2 at a concentration of 1 (uM).; type: ADME
Method in brief: (§2)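 CPG2 (10 μL of 28.66 μg/mL stock) in a 1-mL cuvette; reaction started with 990 μL methotrexate (3.077–70 μM) alone or with inhibitor at fixed 0.5 or 1.0 μM (final). Buffer was 0.1 M Tris-HCl pH 7.3, 0.1 mM ZnCl2, 37 °C. A320 decrease over 0–60 s gave initial velocities; apparent Vmax came from Lineweaver–Burk plots.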

[8] = The compound was evaluated for the apparent Vmax through Lineweaver-Burke Plot of MTX turnover by CPG2 at a concentration of 0.5 (uM).; type: ADME; method in brief: as §2
[9] = The compound was evaluated for the apparent Vmax through Lineweaver-Burke Plots of MTX turnover by CPG2 at a concentration of 0 (uM).; type: ADME; method in brief: as §2

Cc1ccc(SC(=O)NC(CCC(=O)O)C(=O)O)cc1 (stereo not given)
IC50 (LS174T [1]): > 500 µM

O=C(O)CCC(NC(=O)Oc1ccc(N(CCCl)CCCl)cc1)C(=O)O (stereo not given)
IC50 (LS174T [2]): 0.8 µM | IC50 (LS174T [3]): 3.3 µM | IC50 (LS174T [4]): 23.2 µM | IC50 (LS174T [5]): 24 µM | IC50 (LS174T [6]): 16.2 µM

COc1cccc(SC(=O)NC(CCC(=O)O)C(=O)O)c1 (stereo not given)
IC50 (LS174T [1]): > 500 µM

Cc1cccc(SC(=O)NC(CCC(=O)O)C(=O)O)c1 (stereo not given)
IC50 (LS174T [1]): > 500 µM

Nc1ccc(SC(=O)NC(CCC(=O)O)C(=O)O)cc1 (stereo not given)
IC50 (LS174T [1]): 416 µM

COc1ccc(SC(=O)N[C@@H](CCC(=O)O)C(=O)O)cc1
IC50 (LS174T [1]): > 500 µM

COc1ccc(SC(=O)N[C@H](CCC(=O)O)C(=O)O)cc1
Vmax [7]: 42.3 µM/min | IC50 (LS174T [1]): > 500 µM | Vmax [8]: 47.7 µM/min | Vmax [9]: 80 µM/min

Nc1cccc(SC(=O)NC(CCC(=O)O)C(=O)O)c1 (stereo not given)
IC50 (LS174T [1]): > 500 µM
